These results are taken from ChEMBL document CHEMBL3745659, “Synthesis and Characterization of 4,11-Diaminoanthra[2,3-b]furan-5,10-diones: Tumor Cell Apoptosis through tNOX-Modulated NAD(+)/NADH Ratio and SIRT1” (J Med Chem, 2015).

A short description of data set [1]: Antiproliferative activity against human K562/4 cells after 72 hrs by MTT assay. In kind it is functional, cell-based. The note with it: K562/4, 72 h.
For data set [2], the system named is AGS. As to the kind of experiment: Induction of apoptosis in human AGS cells after 24 hrs by annexin V-FITC staining-based flow cytometric analysis. Type of data set: functional, cell-based. The gist of the method: (§1)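 AGS cells exposed to compound for 24 h; Annexin V-FITC staining and flow cytometry used to give percentage of apoptotic cells; mean ± S.E. from at least three independent experiments.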

In another data set the test system is CCRF-CEM. As to the kind of experiment: Antiproliferative activity against human CEM cells after 72 hrs by MTT assay. In kind it is functional, cell-based.
Data set [3] has as its system AGS. As to the kind of experiment: Upregulation of phosphorylated p53 level in human AGS cells at 1 and 5 uM after 24 hrs by Western blot analysis. Type of data set: functional, cell-based.
Data set [4] concerns the target T1, NAD-dependent protein deacetylase sirtuin-1 (Homo sapiens) (UniProt Q96EB6).
T1 sequence (whole entry): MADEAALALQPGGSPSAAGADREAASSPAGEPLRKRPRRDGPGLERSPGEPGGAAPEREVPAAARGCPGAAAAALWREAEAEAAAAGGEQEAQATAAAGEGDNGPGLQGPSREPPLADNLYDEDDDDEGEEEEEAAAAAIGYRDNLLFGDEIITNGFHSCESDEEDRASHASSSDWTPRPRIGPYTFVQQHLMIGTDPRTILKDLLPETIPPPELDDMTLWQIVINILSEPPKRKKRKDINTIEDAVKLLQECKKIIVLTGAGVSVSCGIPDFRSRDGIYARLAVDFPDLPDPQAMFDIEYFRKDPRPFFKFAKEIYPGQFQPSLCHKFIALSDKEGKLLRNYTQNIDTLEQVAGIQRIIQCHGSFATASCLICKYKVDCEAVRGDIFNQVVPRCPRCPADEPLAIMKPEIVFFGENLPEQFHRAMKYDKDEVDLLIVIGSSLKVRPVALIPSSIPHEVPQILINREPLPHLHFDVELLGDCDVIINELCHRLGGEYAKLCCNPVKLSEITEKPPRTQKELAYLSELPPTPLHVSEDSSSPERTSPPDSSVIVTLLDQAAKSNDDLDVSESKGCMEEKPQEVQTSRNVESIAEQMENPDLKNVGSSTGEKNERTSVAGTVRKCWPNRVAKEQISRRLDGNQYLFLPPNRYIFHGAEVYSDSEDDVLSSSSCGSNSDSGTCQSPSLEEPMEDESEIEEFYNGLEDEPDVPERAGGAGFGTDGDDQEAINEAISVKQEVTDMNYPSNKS
As to the kind of experiment: Inhibition of human recombinant SIRT1 deacetylase activity using Arg-His-Lys-Lys(epsilon-acetyl)-AMC as substrate at 5 uM incubated for 45 mins by fluorescence analysis.

The target in data set [5] is T2, DNA topoisomerase 1 (Homo sapiens) (UniProt P11387).
T2 sequence (whole entry): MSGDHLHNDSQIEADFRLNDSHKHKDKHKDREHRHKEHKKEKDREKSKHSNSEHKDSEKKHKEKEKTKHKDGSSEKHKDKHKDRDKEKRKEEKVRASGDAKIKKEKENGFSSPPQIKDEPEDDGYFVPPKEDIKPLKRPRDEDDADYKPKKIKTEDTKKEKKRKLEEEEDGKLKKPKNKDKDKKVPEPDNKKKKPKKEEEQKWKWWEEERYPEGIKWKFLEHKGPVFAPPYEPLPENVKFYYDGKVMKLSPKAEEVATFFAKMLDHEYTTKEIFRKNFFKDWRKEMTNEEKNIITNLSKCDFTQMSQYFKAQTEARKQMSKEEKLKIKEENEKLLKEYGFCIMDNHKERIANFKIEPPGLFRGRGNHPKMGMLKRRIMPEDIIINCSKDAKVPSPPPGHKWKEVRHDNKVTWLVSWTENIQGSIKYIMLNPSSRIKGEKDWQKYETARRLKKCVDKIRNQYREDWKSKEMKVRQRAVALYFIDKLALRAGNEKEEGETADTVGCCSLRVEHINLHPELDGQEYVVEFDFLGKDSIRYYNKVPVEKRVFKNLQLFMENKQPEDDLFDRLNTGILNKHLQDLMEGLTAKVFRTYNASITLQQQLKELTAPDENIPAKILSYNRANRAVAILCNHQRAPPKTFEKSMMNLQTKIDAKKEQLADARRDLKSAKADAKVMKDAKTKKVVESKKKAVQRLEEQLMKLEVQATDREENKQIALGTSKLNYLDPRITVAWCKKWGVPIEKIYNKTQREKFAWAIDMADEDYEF
As to the kind of experiment: Inhibition of Top1 (unknown origin)-mediated relaxation of pBR322 DNA at 0.5 to 10 uM incubated for 30 mins by ethidium bromide staining-based gel electrophoresis assay. An outline of the steps: (§2)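 Supercoiled pBR322 plasmid treated with Top1 without drug or with compound at 0.5, 2.5 or 10 µM; camptothecin as reference; relaxation assessed by gel electrophoresis.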

In data set [6] the test system is K562. As to the kind of experiment: Antiproliferative activity against human K562 cells after 72 hrs by MTT assay. In kind it is functional, cell-based. Conditions: K562, 72 h.
For data set [7], the system named is AGS. As to the kind of experiment: Downregulation of Bid protein level in human AGS cells after 24 hrs by Western blot analysis. In kind it is functional, cell-based.
The nature of data set [8]: Antiproliferative activity against human HCT116 cells after 72 hrs by MTT assay. Conditions: HCT-116, 72 h. Type of data set: functional, cell-based.
The subject of data set [9] is AGS. As to the kind of experiment: Downregulation of tNOX protein level in human AGS cells at 1 and 5 uM after 24 hrs by Western blot analysis. Type of data set: functional, cell-based.
Data set [10] deals with AGS. As to the kind of experiment: Induction of apoptosis in human AGS cells assessed as necrotic cells at 10 uM after 24 hrs by annexin V-FITC staining-based flow cytometric analysis (Rvb=1.1%). In kind it is functional.
The test system of data set [11] is K562. As to the kind of experiment: Resistance index, ratio of IC50 for human K562/4 cells to IC50 for human K562 cells. Type of data set: functional.
Data set [12] concerns AGS. As to the kind of experiment: Induction of apoptosis in human AGS cells assessed as late apoptotic cells at 10 uM after 24 hrs by annexin V-FITC staining-based flow cytometric analysis (Rvb=5.5%). Type of data set: functional. The gist of the method: as §1
A further data set relates to L1210. As to the kind of experiment: Antiproliferative activity against mouse L1210 cells after 72 hrs by MTT assay. The note with it: L1210, 72 h.
For data set [13], the system named is AGS. As to the kind of experiment: Induction of apoptosis in human AGS cells assessed as viable cells at 10 uM after 24 hrs by annexin V-FITC staining-based flow cytometric analysis (Rvb=83.7%). Type of data set: functional. An outline of the steps: as §1
In another data set the test system is HeLa. As to the kind of experiment: Antiproliferative activity against human HeLa cells after 72 hrs by MTT assay. Type of data set: functional, cell-based.
Data set [14] concerns AGS. As to the kind of experiment: Induction of apoptosis in human AGS cells assessed as early apoptotic cells at 10 uM after 24 hrs by annexin V-FITC staining-based flow cytometric analysis (Rvb=9.8%). In kind it is functional. An outline of the steps: as §1
In data set [15] the test system is AGS. As to the kind of experiment: Upregulation of caspase3-directed PARP cleavage in human AGS cells at 1 to 5 uM after 24 hrs by Western blot analysis. Type of data set: functional, cell-based.
For data set [16], the system named is AGS. As to the kind of experiment: Downregulation of SIRT1 protein level in human AGS cells at 1 and 5 uM after 24 after 24 hrs by Western blot analysis. Type of data set: functional, cell-based.
Data set [17] has as its target T2, DNA topoisomerase 1 (Homo sapiens). As to the kind of experiment: Inhibition of Top1 (unknown origin)-mediated relaxation of pBR322 DNA at 0.5 uM incubated for 30 mins by ethidium bromide staining-based gel electrophoresis assay. The gist of the method: as §2
In data set [18] the test system is AGS. As to the kind of experiment: Induction of apoptosis in human AGS cells assessed as late apoptotic cells at 5 uM after 24 hrs by annexin V-FITC staining-based flow cytometric analysis (Rvb=5.5%). Type of data set: functional. The gist of the method: as §1
For data set [19], the target named is DNA topoisomerase 2-alpha (Homo sapiens) (UniProt P11388). As to the kind of experiment: Inhibition of Top2 (unknown origin)-mediated relaxation of pBR322 DNA at 0.1 to 2.5 uM incubated for 30 mins by ethidium bromide staining-based gel electrophoresis assay.
The test system of data set [20] is AGS. As to the kind of experiment: Induction of apoptosis in human AGS cells assessed as viable cells at 5 uM after 24 hrs by annexin V-FITC staining-based flow cytometric analysis (Rvb=83.7%). The note with it: read-out: Activity. Type of data set: functional. An outline of the steps: as §1
Data set [21] deals with AGS. As to the kind of experiment: Upregulation of acetylated p53 level in human AGS cells at 1 and 5 uM after 24 hrs by Western blot analysis. Type of data set: functional, cell-based.
In data set [22] the test system is AGS. As to the kind of experiment: Upregulation of total p53 level in human AGS cells at 1 and 5 uM after 24 hrs by Western blot analysis. In kind it is cell-based.
In data set [23] the test system is AGS. As to the kind of experiment: Upregulation of caspase3-directed PARP cleavage in human AGS cells at 5 uM after 24 hrs by Western blot analysis. In kind it is functional, cell-based.
Data set [24] relates to AGS. As to the kind of experiment: Induction of apoptosis in human AGS cells assessed as necrotic cells at 5 uM after 24 hrs by annexin V-FITC staining-based flow cytometric analysis (Rvb=1.1%). Type of data set: functional.
The subject of data set [25] is AGS. As to the kind of experiment: Increase in intracellular NAD+/NADH ratio in human AGS cells at 5 uM incubated for 5 mins. In kind it is functional, cell-based.
Data set [26] addresses T2, DNA topoisomerase 1 (Homo sapiens). As to the kind of experiment: Inhibition of Top1 (unknown origin)-mediated relaxation of pBR322 DNA at 2.5 uM incubated for 30 mins by ethidium bromide staining-based gel electrophoresis assay. The gist of the method: as §2
Data set [27] has as its system AGS. As to the kind of experiment: Induction of apoptosis in human AGS cells assessed as early apoptotic cells at 5 uM after 24 hrs by annexin V-FITC staining-based flow cytometric analysis (Rvb=9.8%). Type of data set: functional. An outline of the steps: as §1

Calls of active or inactive are those of the source. The calls are words filed in the database; no cut-off is given here. Bounds are passed on as bounds.

DNA topoisomerase 2-alpha (Homo sapiens), sequence (P11388 whole entry): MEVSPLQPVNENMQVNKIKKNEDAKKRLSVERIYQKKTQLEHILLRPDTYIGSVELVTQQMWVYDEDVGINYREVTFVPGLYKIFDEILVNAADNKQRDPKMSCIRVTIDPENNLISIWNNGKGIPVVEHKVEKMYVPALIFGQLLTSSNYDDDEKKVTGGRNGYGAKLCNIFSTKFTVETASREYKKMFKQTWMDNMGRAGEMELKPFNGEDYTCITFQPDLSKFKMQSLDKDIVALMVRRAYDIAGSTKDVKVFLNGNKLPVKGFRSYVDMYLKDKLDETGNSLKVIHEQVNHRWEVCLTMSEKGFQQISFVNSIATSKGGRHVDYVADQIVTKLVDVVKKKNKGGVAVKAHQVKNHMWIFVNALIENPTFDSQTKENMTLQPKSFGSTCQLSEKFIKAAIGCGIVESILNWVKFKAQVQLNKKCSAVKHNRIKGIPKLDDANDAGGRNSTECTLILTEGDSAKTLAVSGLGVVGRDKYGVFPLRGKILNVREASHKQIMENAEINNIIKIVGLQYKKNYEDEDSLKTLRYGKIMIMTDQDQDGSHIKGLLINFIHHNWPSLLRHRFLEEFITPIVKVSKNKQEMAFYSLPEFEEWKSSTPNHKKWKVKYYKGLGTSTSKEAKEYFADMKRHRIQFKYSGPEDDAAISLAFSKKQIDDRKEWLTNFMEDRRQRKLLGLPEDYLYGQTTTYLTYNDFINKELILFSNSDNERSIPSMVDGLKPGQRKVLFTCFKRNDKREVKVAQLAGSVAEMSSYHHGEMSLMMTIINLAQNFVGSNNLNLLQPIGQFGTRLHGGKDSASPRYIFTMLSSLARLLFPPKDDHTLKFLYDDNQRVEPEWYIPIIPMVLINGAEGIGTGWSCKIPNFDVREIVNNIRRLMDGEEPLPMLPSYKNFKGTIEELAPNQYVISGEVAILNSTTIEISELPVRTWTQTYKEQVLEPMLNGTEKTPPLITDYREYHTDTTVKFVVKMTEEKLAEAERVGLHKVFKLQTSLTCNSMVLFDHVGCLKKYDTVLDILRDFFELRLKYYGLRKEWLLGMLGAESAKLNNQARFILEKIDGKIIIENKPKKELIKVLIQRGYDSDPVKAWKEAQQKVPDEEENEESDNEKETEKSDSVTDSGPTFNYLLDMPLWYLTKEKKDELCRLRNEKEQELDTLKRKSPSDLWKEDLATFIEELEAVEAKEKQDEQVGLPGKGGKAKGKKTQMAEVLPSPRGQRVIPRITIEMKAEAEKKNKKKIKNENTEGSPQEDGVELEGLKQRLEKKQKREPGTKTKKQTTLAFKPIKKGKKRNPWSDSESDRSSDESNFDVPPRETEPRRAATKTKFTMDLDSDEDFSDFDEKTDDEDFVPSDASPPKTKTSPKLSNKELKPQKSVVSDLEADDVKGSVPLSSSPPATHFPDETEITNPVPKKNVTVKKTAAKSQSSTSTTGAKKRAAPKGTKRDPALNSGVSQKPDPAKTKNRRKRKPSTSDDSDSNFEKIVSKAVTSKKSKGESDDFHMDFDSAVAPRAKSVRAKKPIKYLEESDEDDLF

With `CN1CCN(C(=O)c2cc3c(NCCN)c4c(c(NCCN)c3o2)C(=O)c2ccccc2C4=O)CC1`, the IC50 in data set [1] was above 100 µM; in the data set on CCRF-CEM it was 25 µM; in the data set on K562 [6], 25.2 µM; in data set [8], 3.1 µM; with L1210 it was 26.1 µM; with HeLa, 61.3 µM. Further, the outcome in the data set with AGS [2], with AGS [9], with AGS [10], in the data set with AGS [12], with AGS [13] and in the data set with AGS [14] was inactive. Besides, the outcome with AGS [15] was inactive. Further, the result with AGS [3] and in the data set with AGS [7] was Active. In addition, the inhibition entry in data set [4] and in data set [5] was “inactive” throughout. The “Ratio IC50” value in the data set on K562 [11] is reported as above 4.

Take `N=C(N)NCCNc1c2c(c(NCCNC(=N)N)c3occc13)C(=O)c1ccccc1C2=O`: the result in the data set on AGS [16], in the data set with AGS [2], in the data set with AGS [3], with AGS [7], in the data set on AGS [9] and with AGS [21] was inactive. For the same molecule, the result in the data set on AGS [23] was inactive. Moreover, the IC50 stood at 6.53 µM in data set [1]; 9.02 µM with CCRF-CEM; 1.65 µM in the data set on K562 [6]; 1.02 µM in data set [8]; 5.54 µM with L1210; 3.27 µM in the data set on HeLa. The inhibition result in data set [17], in data set [19] and in data set [26] was “Active” throughout. The Activity is 4.2% in the data set with AGS [18]; “Not Active” with AGS [22]; 1.5% in the data set on AGS [10]; 1% in the data set with AGS [24]; 3% with AGS [12]; 10.5% in the data set on AGS [14]. In addition, in the data set with AGS [27], the Activity is listed as 8.6%. For the same molecule, the inhibition entry in data set [4] was “inactive”. The viability at 5 µM with AGS [20] worked out at 86.3%. For the same molecule, the “Ratio IC50” value in the data set with K562 [11] amounted to 3.98. Moreover, the viability at 10 µM in the data set on AGS [13] (read-out: Activity) was 84.9%. In addition, the outcome with AGS [25] was Active.
